# Measurements: ChEMBL document CHEMBL1141532, “Design and synthesis of tetrazole-based growth hormone secretagogue: the SAR studies of the O-benzyl serine side chain” (Bioorg Med Chem Lett, 2008)
# Legend:
# [1] = biological target: Growth hormone secretagogue receptor type 1 (Homo sapiens, UniProt Q92847); experiment: […] human growth hormone secretagogue receptor assessed as measuring intracellular calcium level by FLIPR assay; format: functional, cell-based
# Rattus norvegicus = experiment: Increase of growth hormone release in rat plasma at 1.74 umol/kg, iv after 15 mins by radioimmunoassay relative to control; format: functional
# Procedure, shortened: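 Acute model in anesthetized rats. Dosed intravenously at 1.74 μmol/kg. Blood was drawn 15 min later and plasma was isolated. Rat GH was measured by radioimmunoassay. Results are given as percent increase in GH release over vehicle-treated control animals.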
# Growth hormone secretagogue receptor type 1, sequence (Q92847 whole entry): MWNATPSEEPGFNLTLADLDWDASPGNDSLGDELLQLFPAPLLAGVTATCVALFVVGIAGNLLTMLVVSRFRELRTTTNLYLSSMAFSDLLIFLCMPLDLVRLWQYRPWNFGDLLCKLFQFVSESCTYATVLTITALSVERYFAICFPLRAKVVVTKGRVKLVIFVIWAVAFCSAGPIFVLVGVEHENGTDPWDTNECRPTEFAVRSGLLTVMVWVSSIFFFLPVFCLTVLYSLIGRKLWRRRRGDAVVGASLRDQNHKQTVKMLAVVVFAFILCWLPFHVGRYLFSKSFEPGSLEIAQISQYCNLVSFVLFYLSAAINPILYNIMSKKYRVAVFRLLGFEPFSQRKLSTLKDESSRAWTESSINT
SMILES,EC50 [1],Activity (Rattus norvegicus)
CC(C)(N)C(=O)N[C@H](COCc1ccc(F)cc1F)c1nnnn1CCOC(=O)NCCCCO,0.42 nM,1081%
CC(C)(N)C(=O)N[C@H](COCc1cccc(Cl)c1Cl)c1nnnn1CCOC(=O)NCCCCO,0.61 nM,–
CC(C)(N)C(=O)N[C@H](COCc1ccccc1Cl)c1nnnn1CCOC(=O)NCCCCO,0.45 nM,–
CC(C)(N)C(=O)N[C@H](COCc1ccccc1)c1nnnn1CCOC(=O)NCCCCO,–,750%
CC(C)(N)C(=O)N[C@H](COCc1cccc(OC(F)(F)F)c1)c1nnnn1CCOC(=O)NCCCCO,3.1 nM,–
CC(C)(N)C(=O)N[C@H](COCc1ccccc1-c1cccnc1)c1nnnn1CCOC(=O)NCCCCO,1.18 nM,–
CC(C)(N)C(=O)N[C@H](COCc1ccccc1C#N)c1nnnn1CCOC(=O)NCCCCO,1.26 nM,920%
CC(C)(N)C(=O)N[C@H](COCc1cc(C(F)(F)F)cc(C(F)(F)F)c1)c1nnnn1CCOC(=O)NCCCCO,34 nM,–
CC(C)(N)C(=O)N[C@H](COCc1ccccc1-c1ccccc1)c1nnnn1CCOC(=O)NCCCCO,0.34 nM,836%
CC(C)(N)C(=O)N[C@H](COCC1CCCCC1)c1nnnn1CCOC(=O)NCCCCO,1.66 nM,1654%
CC(C)(N)C(=O)N[C@H](COCc1cc(Cl)cc(Cl)c1)c1nnnn1CCOC(=O)NCCCCO,6.75 nM,–
COc1ccccc1COC[C@@H](NC(=O)C(C)(C)N)c1nnnn1CCOC(=O)NCCCCO,1.11 nM,–
CC(C)(N)C(=O)N[C@H](COCc1ccccc1C(F)(F)F)c1nnnn1CCOC(=O)NCCCCO,0.72 nM,–
CC(C)(N)C(=O)N[C@H](COCc1cccc(C(F)(F)F)c1)c1nnnn1CCOC(=O)NCCCCO,1.79 nM,–
Cc1noc(C)c1-c1ccccc1COC[C@@H](NC(=O)C(C)(C)N)c1nnnn1CCOC(=O)NCCCCO,1.04 nM,5237%
Cc1ccccc1COC[C@@H](NC(=O)C(C)(C)N)c1nnnn1CCOC(=O)NCCCCO,0.51 nM,1441%
CC(C)(N)C(=O)N[C@H](COCc1cccc(Cl)c1)c1nnnn1CCOC(=O)NCCCCO,1.6 nM,–
CC(C)(N)C(=O)N[C@H](COCc1ccc(OC(F)(F)F)cc1)c1nnnn1CCOC(=O)NCCCCO,33.2 nM,–
